The source of these data is ChEMBL document CHEMBL1138222, “9-Benzylidene-naphtho[2,3-b]thiophen-4-ones as novel antimicrotubule agents-synthesis, antiproliferative activity, and inhibition of tubulin polymerization” (J Med Chem, 2006).

Experiment [1] can be described thus: Cell cycle arrest in KB/HeLa cells by accumulation at G1 phase at 3.16 nM. Type of experiment: functional, cell-based. As to conditions: Homo sapiens. An outline of the steps:
(§1)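 Subconfluent KB/HeLa cells were treated with a concentration series for 24 h at 37 °C, then detached and fixed in 70% ethanol. DNA was stained with propidium iodide alongside RNase digestion and measured by flow cytometry. Phase fractions came from cell-cycle modelling software, and IC50 from nonlinear regression.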

Experiment [2] can be described thus: Cell cycle arrest in KB/HeLa cells by accumulation at G1 phase at 10 nM. Type of experiment: functional, cell-based. To be noted: Homo sapiens. An outline of the steps:
as §1

Experiment [3] can be described thus: Cell cycle arrest in KB/HeLa cells by accumulation at S phase at 0.1 nM. As to conditions: Homo sapiens. Type of experiment: functional, cell-based. An outline of the steps: as §1
Experiment [4] in a line: Cell cycle arrest in KB/HeLa cells by accumulation at S phase at 100 nM. Type of experiment: functional, cell-based. As to conditions: Homo sapiens. An outline of the steps:
as §1

The nature of experiment [5]: Cell cycle arrest in KB/HeLa cells by accumulation at G1 phase at 0.3 nM. The format is functional, cell-based. As to conditions: Homo sapiens. In short, it runs like this:
as §1

A short description of experiment [6]: Cell cycle arrest in KB/HeLa cells by accumulation at G2/M phase at 100 nM. Type of experiment: functional, cell-based. As to conditions: Homo sapiens. In short, it runs like this:
as §1

Experiment [7] is described as follows: Cell cycle arrest in KB/HeLa cells by accumulation at G1 phase at 316 nM. The format is functional, cell-based. As to conditions: Homo sapiens. In short, it runs like this:
as §1

Experiment [8] in a line: Cell cycle arrest in KB/HeLa cells by accumulation at G2/M phase at 1 nM. The format is functional, cell-based. To be noted: Homo sapiens. In short, it runs like this: as §1
A short description of experiment [9]: Cell cycle arrest in KB/HeLa cells by accumulation at S phase at 3.16 nM. As to conditions: Homo sapiens. Type of experiment: functional, cell-based. In short, it runs like this:
as §1

Experiment [10] is described as follows: Cell cycle arrest in KB/HeLa cells by accumulation at S phase at 316 nM. Type of experiment: functional, cell-based. As to conditions: Homo sapiens. An outline of the steps:
as §1

A short description of experiment [11]: Cell cycle arrest in KB/HeLa cells by accumulation at G2/M phase at 3.16 nM. Type of experiment: functional, cell-based. To be noted: Homo sapiens.
Experiment [12] can be described thus: Cell cycle arrest in KB/HeLa cells by accumulation at G2/M phase at 31.6 nM. The format is functional, cell-based. To be noted: Homo sapiens. In short, it runs like this: as §1
Experiment [13] in a line: Cell cycle arrest in KB/HeLa cells by accumulation at G1 phase at 31.6 nM. To be noted: Homo sapiens. The format is functional, cell-based. In short, it runs like this: as §1
A short description of experiment [14]: Cell cycle arrest in KB/HeLa cells by accumulation at G1 phase at 1 nM. To be noted: Homo sapiens. The format is functional, cell-based. In short, it runs like this:
as §1

A short description of experiment [15]: Cell cycle arrest in KB/HeLa cells by accumulation at S phase at 1 nM. To be noted: Homo sapiens. Type of experiment: functional, cell-based. In short, it runs like this: as §1
A short description of experiment [16]: Cell cycle arrest in KB/HeLa cells by accumulation at G2/M phase at 316 nM. Type of experiment: functional, cell-based. To be noted: Homo sapiens. An outline of the steps:
as §1

Experiment [17] can be described thus: Cell cycle arrest in KB/HeLa cells by accumulation at G2/M phase at 0.3 nM. As to conditions: Homo sapiens. The format is functional, cell-based. In short, it runs like this:
as §1

Experiment [18] in a line: Cell cycle arrest in KB/HeLa cells by accumulation at S phase at 0.3 nM. Type of experiment: functional, cell-based. To be noted: Homo sapiens. In short, it runs like this:
as §1

Experiment [19] can be described thus: Cell cycle arrest in KB/HeLa cells by accumulation at G2/M phase at 10 nM. Type of experiment: functional, cell-based. To be noted: Homo sapiens. In short, it runs like this: as §1
Experiment [20] can be described thus: Cell cycle arrest in KB/HeLa cells by accumulation at S phase at 31.6 nM. The format is functional, cell-based. As to conditions: Homo sapiens. An outline of the steps:
as §1

A short description of experiment [21]: Cell cycle arrest in KB/HeLa cells by accumulation at G1 phase at 0.1 nM. Type of experiment: functional, cell-based. To be noted: Homo sapiens. An outline of the steps: as §1
Experiment [22] can be described thus: Cell cycle arrest in KB/HeLa cells by accumulation at G2/M phase at 0.1 nM. To be noted: Homo sapiens. Type of experiment: functional, cell-based. In short, it runs like this:
as §1

Experiment [23] is described as follows: Cell cycle arrest in KB/HeLa cells by accumulation at G2/M phase. The format is functional, cell-based. To be noted: Homo sapiens. In short, it runs like this:
as §1

Experiment [24] in a line: Cell cycle arrest in KB/HeLa cells by accumulation at G1 phase at 100 nM. The format is functional, cell-based. As to conditions: Homo sapiens. In short, it runs like this: as §1
Experiment [25] is described as follows: Cell cycle arrest in KB/HeLa cells by accumulation at S phase at 10 nM. The format is functional, cell-based. To be noted: Homo sapiens. In short, it runs like this:
as §1

Experiment [26] deals with RKO. Nature of the experiment: Antiproliferative activity against RKO cells by XTT assay after 48 hrs. The format is functional, cell-based. As to conditions: Homo sapiens. In short, it runs like this:
(§2)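 RKO colon adenocarcinoma cells carry an ecdysone-inducible p27kip1 vector. On day 1 they were plated with 3 µM ponasterone A (induced, 2 × 10^4 cells/well) or without it (not induced, 6 × 10^3 cells/well) and held 24 h at 37 °C. Compound or DMSO control was then added for 48 h at 37 °C, followed by a standard XTT read-out.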
On the technique in general: Formazan colour is commonly taken as a measure of viable cells.

For experiment [27], the system named is L1210. Nature of the experiment: Antiproliferative activity against L1210 VCR cells by XTT assay after 48 hrs. Type of experiment: functional, cell-based. As to conditions: Mus musculus, L1210, 48 h. An outline of the steps:
(§3)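 Tumour cell lines were seeded at 1 × 10^3 to 8 × 10^4 cells/well for logarithmic growth and exposed to a concentration series for 48 h. Proliferation was read as cellular metabolic activity by XTT. IC50 came from dose-response curves by nonlinear regression, with at least two replicates.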

Experiment [28] deals with K562. Nature of the experiment: Antiproliferative activity against human K562 cell line. Type of experiment: functional, cell-based.
Experiment [29] in a line: Antiproliferative activity against KB/HeLa cells by XTT assay after 48 hrs. Type of experiment: functional, cell-based. To be noted: Homo sapiens. In short, it runs like this:
as §3

Experiment [30] deals with RKO. Nature of the experiment: Antiproliferative activity against RKO cells with ectopic-induced p27kip1-expression by XTT assay after 48 hrs. Type of experiment: functional, cell-based. As to conditions: Homo sapiens. An outline of the steps: as §2
Experiment [31] has as its system NCI-H460. Nature of the experiment: Antiproliferative activity against NCI-H460 cells by XTT assay after 48 hrs. The format is functional, cell-based. To be noted: Homo sapiens, NCI-H460, 48 h. In short, it runs like this:
as §3

The test system of experiment [32] is L1210. Nature of the experiment: Antiproliferative activity against L1210 cells by XTT assay after 48 hrs. The format is functional, cell-based. As to conditions: Mus musculus, L1210, 48 h. An outline of the steps:
as §3

In experiment [33] the test system is SF-268. Nature of the experiment: Antiproliferative activity against SF268 cells by XTT assay after 48 hrs. Type of experiment: functional, cell-based. As to conditions: Homo sapiens, SF-268, 48 h. An outline of the steps:
as §3

For experiment [34], the target named is Tubulin (Sus scrofa, UniProt P02554+P02550). Nature of the experiment: Inhibition of tubulin polymerization in porcine brain.
The test system of experiment [35] is MDR. Nature of the experiment: Antiproliferative activity against LT12 MDR cells by XTT assay after 48 hrs. The format is functional, cell-based. As to conditions: Rattus norvegicus. In short, it runs like this:
as §3

Experiment [36] relates to P388. Nature of the experiment: Antiproliferative activity against P388 cells by XTT assay after 48 hrs. Type of experiment: functional, cell-based. As to conditions: Mus musculus, P388, 48 h. An outline of the steps: as §3
Experiment [37] has as its target T1, Tubulin (Homo sapiens) (UniProt P68371+Q9H4B7+P0DPH7+P68366+Q13509+Q71U36+P04350+Q3ZCM7+P07437+P68363+Q9BQE3+Q6PEY2+Q13885+Q9BVA1+Q9BUF5). Nature of the experiment: Displacement of [3H]colchicine from tubulin by SPA assay. Type of experiment: protein-complex assay.
The nature of experiment [38]: cells. To be noted: Rattus norvegicus, LT12, 48 h.
Experiment [39] relates to SK-OV-3. Nature of the experiment: Antiproliferative activity against SKOV3 cells by XTT assay after 48 hrs. The format is functional, cell-based. As to conditions: Homo sapiens, SK-OV-3, 48 h. An outline of the steps:
as §3

Experiment [40] concerns the target T1, Tubulin (Homo sapiens). Nature of the experiment: Displacement of [3H]paclitaxel from tubulin by SPA assay. Type of experiment: protein-complex assay. On the technique in general: In a radioligand displacement assay an active substance lowers the binding of a labelled ligand.
Experiment [41] deals with P388. Nature of the experiment: Antiproliferative activity against P388 ADR cells by XTT assay after 48 hrs. Type of experiment: functional, cell-based. To be noted: Mus musculus, P388, 48 h. In short, it runs like this:
as §3

Active and inactive are the calls of the source. The calls are words filed in the database; no cut-off is given here.

As for `CC[C@]1(O)C[C@H]2CN(CCc3c([nH]c4ccccc34)[C@@](C(=O)OC)(c3cc4c(cc3OC)N(C=O)[C@H]3[C@@](O)(C(=O)OC)[C@H](OC(C)=O)[C@]5(CC)C=CCN6CC[C@]43[C@@H]65)C2)C1` [VINCRISTINE], the Activity in experiment [1] worked out at 6.5%; in experiment [2], 0.5%; in experiment [3], 27.7%; in [4], 4.8%; in experiment [5], 64.5%; in experiment [6] it was 95.1%. Moreover, the Activity in experiment [7] was 0.2%; in experiment [8], 17.2%; in experiment [9], 26%; in experiment [10], 5.9%; in experiment [11], 65.8%; in [12] it was 92.6%. The Activity in [13] was found to be 1%; in experiment [14] it was 53.7%; in experiment [15] it was 28.3%; in experiment [16], 93.8%; in [17], 11.7%; in experiment [18], 24%. The Activity came out at 86.7% in experiment [19]; 7.2% in experiment [20]; 61.2% in experiment [21]; 11.1% in experiment [22]; 0.2% in experiment [24]; 13.1% in experiment [25]. The EC50 – broadly, the concentration needed to bring the measured effect to its halfway point – in experiment [23] was 2.4 nM.

With `COc1ccc(/C=C2/c3ccccc3C(=O)c3ccsc32)c(OC)c1O`, the IC50 (usually the concentration that gives 50% inhibition) in experiment [26] was 40 nM; in experiment [27], 170 nM; in experiment [28] it was 80 nM; in experiment [29], 190 nM; in experiment [30], greater than 9000 nM; in experiment [31], 280 nM. Further, the IC50 in [32] came to 130 nM; in experiment [33] it was 50 nM; in experiment [34], 500 nM; in experiment [35], 190 nM; in experiment [36], 140 nM; in experiment [38] it was 180 nM. The IC50 was 40 nM in [39] and 160 nM in [41]. Also, the Activity in [37] stood at 0.29 µM. In addition, in experiment [40], the result was inactive.
